HTRA1 inhibitor: inhibitors of human serine peptidase HTRA1 | recombinant HTRA1, FP-rhodamine activity-based probe, fluorescence polarization | inhibition, % at 5.96 µM | hit rate 0.5% among 340,000 | AID 504803; in the data active means inhibition above about 36%;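 further: 0% = enzyme with DMSO and 100% = wells lacking enzyme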
rCAG RNA binder: binds r(CAG) RNA repeats; AID 651821; r(CAG) RNA repeat, TO-PRO-1 dye displacement fluorescence; inhibition, % at 3 µM; hit rate 1.3% among 370,000;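 active means inhibition above the plate cutoff, the mean of all test compounds on that plate plus 3 SD, cut at about 35% in these data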;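 further: 0% = DMSO alone and 100% = 100 µM mitoxantrone as full dye displacement; higher means more dye released from RNA so lower well fluorescence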
TCR CD3 inh: blocks the human TCR-CD3 interaction; inhibition, % at 9.4 µM; TAMRA-labeled TCR probe fluorescence, biochemical; hit rate 0.37% among 360,000; in the data active means inhibition above about 19%;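 further: recombinant mutant TCR 2C K166C tagged with TAMRA read by polarization; 0% = receptor in buffer alone and 100% = receptor with positive control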
SIAE primary: blocks human sialic acid acetylesterase. Q9HAT2. SIAE FP-Rh probe binding, fluorescence polarization. inhibition, % at 9.66 µM. hit rate 0.69% among 370,000. AID 1053197;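 active means inhibition above a cutoff: mean of compounds within the control limits plus 3 SD of those, cut at about 17% in these data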;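 further: 0% = plate median of compound wells and 100% = probe without SIAE protein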
Target sequence (Q9HAT2 whole entry, looked up): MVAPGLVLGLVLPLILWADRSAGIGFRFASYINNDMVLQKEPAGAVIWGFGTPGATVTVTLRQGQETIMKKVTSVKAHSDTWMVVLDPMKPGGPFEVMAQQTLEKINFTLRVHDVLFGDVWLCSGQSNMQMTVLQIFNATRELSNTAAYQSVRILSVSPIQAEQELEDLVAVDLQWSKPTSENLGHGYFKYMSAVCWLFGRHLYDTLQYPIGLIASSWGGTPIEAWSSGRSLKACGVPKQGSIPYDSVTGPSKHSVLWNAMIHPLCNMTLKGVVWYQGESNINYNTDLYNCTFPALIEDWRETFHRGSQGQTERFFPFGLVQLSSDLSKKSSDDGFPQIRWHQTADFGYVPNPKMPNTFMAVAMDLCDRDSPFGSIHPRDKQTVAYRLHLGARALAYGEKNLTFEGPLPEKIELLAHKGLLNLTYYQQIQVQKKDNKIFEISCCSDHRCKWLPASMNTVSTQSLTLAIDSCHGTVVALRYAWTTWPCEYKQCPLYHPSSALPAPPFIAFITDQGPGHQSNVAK
ABHD4 inh: ABHD4 (mouse) inhibition, primary FP screen. Q8VD66. purified mABHD4, FP-Rh probe fluorescence polarization. inhibition, % at 8.92 µM. hit rate 0.54% among 370,000. AID 720543;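 active means inhibition exceeding the mean over every tested compound plus 3 SD, cut at about 30% in these data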;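 further: 0% = plate median of compound wells and 100% = S159A mutant with DMSO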
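Material: mouse ABHD4 enzyme, wild type; Benchmarks: S159A mutant high control, sample median low control; Buffer or medium: HEPES pH 7.0, NaCl, Pluronic buffer; Signal: fluorescence polarization; Read-out: percent inhibition of probe binding, normalized to plate controls; Timing: pre-incubation 45 min, probe exposure 60 min, at 25 °C; Dosing: 8.92 µM, single dose.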
rCAG binder conf: r(CAG) RNA repeat binding, confirmation. AID 652065. shares compounds with rCAG RNA binder. TO-PRO-1 dye displacement fluorescence. hit rate 70% among 4,300. inhibition, % at 3 µM;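 active means inhibition above a per-plate cutoff, the mean inhibition of sample wells plus 3 SD, cut at about 35% in these data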;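 further: loss of TO-PRO-1 fluorescence as compound displaces dye from 1x1 AA loop RNA; 0% = DMSO only wells and 100% = 100 µM mitoxantrone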
DNA CAG counter: counter-screen for rCAG RNA binders: DNA CAG dye complex inhibitors. d(CAG) DNA oligo TO-PRO-1 dye displacement, fluorescence. inhibition, % at 3 µM. hit rate 94% among 4,300. shares compounds with rCAG RNA binder;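 active means inhibition above its plate's cutoff, the mean test-well inhibition plus 3 SD, cut at about 4.8% in these data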;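 further: 0% = DNA dye mix with DMSO and 100% = 100 µM mitoxantrone; hits displace the dye from DNA and so lower well fluorescence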
mABHD4 conf: ABHD4 (mouse) inhibition, FP confirmation. shares compounds with ABHD4 inh. purified mABHD4, FP-Rh probe fluorescence polarization. inhibition, % at 8.92 µM. hit rate 55% among 1,800;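 active means mean inhibition across replicates above the hit cutoff set in the primary screen, cut at about 30% in these data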;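 further: 0% = wild-type ABHD4 with DMSO and 100% = catalytically dead S159A mutant with DMSO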
SIAE confirm: confirmation of human SIAE inhibitors; shares compounds with SIAE primary; SIAE FP-Rh activity-based probe, fluorescence polarization; inhibition, % at 9.66 µM; hit rate 13% among 2,300;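 active means mean inhibition of the replicates above the hit cutoff set in the primary screen, cut at about 17% in these data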;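 further: 0% = SIAE with DMSO and probe and 100% = probe without SIAE; inhibitors lower polarization as more probe stays unbound to SIAE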
The depositor's hits bear a star; . = not tested or not shown. Only some compounds are listed: those with a hit (about 2.5% of all), similar ones and a draw of the others.

SMILES	HTRA1 inhibitor	rCAG RNA binder	TCR CD3 inh	SIAE primary	ABHD4 inh	rCAG binder conf	DNA CAG counter	mABHD4 conf	SIAE confirm
O=C(N/N=C/c1oc(O)c2ccccc12)c1ccccc1	-3	5	5	-8	-2	.	.	.	.
Cc1ccc(NS(=O)(=O)c2cc([N+](=O)[O-])ccc2NNC(=S)Nc2cc(C)ccc2C)c(C)c1	36	50*	3	31*	-28	84*	44*	.	1
COc1ccc(NC(=O)Nc2nc(C(N)Cc3ccc(C(F)(F)F)cc3)cs2)cc1 (centres undefined)	.	37*	-6	29*	26	17	2	.	16
COC(CNC(=O)c1cc(S(=O)(=O)N2CCc3ccccc32)ccc1F)OC	7	-2	9	3	-2	.	.	.	.
CCOC(=O)[C@@]12CCCC3=C1N(CCC3)C(=O)[C@H]2CC(=O)NCc1ccc(OC)c(OC)c1	.	-1	.	2	-5	.	.	.	.
CCc1nc2ccc(C(=O)Nc3ccc(OC)c(OC)c3)cn2c1N(C)C(=O)Cc1ccccc1	.	-1	-1	3	8	.	.	.	.
Cc1cc(N/N=C/c2ccc(O)c(C)c2O)nc(-c2ccccc2O)n1	19	62*	3	36*	-22	53*	24*	.	2
COc1ccc(S(=O)(=O)N2CC(=O)Nc3ccccc32)cc1Cl	0	4	7	-15	0	.	.	.	.
Cc1ccc2c(CN3CCN(c4ccccc4F)CC3)cc(=O)oc2c1	.	4	7	-4	-4	.	.	.	.
COc1cc(CNc2cccc3[nH]c(C(F)(F)F)nc23)cc(OC)c1	-10	44*	-5	18*	3	35*	18*	.	8
O=C(CNC(=O)c1ccccc1Br)N/N=C/c1ccccc1O	-1	0	4	1	-4	.	.	.	.
Cc1cccc(NC(=S)NCCc2ccccc2)c1C	-7	-4	3	-1	0	.	.	.	.
O=c1c2ccccc2[nH]c2ccc(O)cc12	19	9	11	11	41*	.	.	26	.
O=C(CCN1CCN(c2ccccc2F)CC1)c1ccc(Br)cc1	-12	.	.	.	.	.	.	.	.
O=C(O)c1cccc(N/N=C/c2cc(Br)cc(Br)c2O)c1	-1	95*	14	31*	56*	83*	48*	80*	3
CCOc1ccc(NC(=O)CN(C)C(=O)C2CC2C)cc1OCC (centres undefined)	6	-1	2	-6	-2	.	.	.	.
COC(=O)C(Cc1ccccc1)NC(=O)CCc1c[nH]c2ccccc12 (centres undefined)	-4	-2	2	-3	0	.	.	.	.
CC(=O)Nc1ccc(S(=O)(=O)Nc2nc3ccccc3nc2Nc2ccc(C(=O)O)c(O)c2)cc1	34	47*	19	-24	43*	45*	13*	43*	.
COc1cccc(NC(=S)N(Cc2ccc(C(=O)O)cc2)Cc2ccc(OC)c(OC)c2)c1	-16	12	1	-7	-4	.	.	.	.
COc1ccc(-c2csc(NC(=O)Nc3ccccc3)n2)cc1	13	40*	-5	44*	-2	14	16*	.	14
COc1ccc(NC(=S)NNc2ccc([N+](=O)[O-])cc2S(=O)(=O)Nc2ccc(C)cc2C)cc1	5	39*	-4	47*	39*	81*	45*	38*	-5
NC(=O)c1ccc(NC(=O)COc2cccc3c2CCNC3=O)cc1	-3	1	1	-2	105*	.	.	2	.
CCOC(=O)c1c(-c2ccccc2)csc1NC(=O)/C(C#N)=C/c1ccc(O)c(OC)c1	-38	45*	-9	19*	-9	87*	60*	.	14
O=C(COC(=O)c1ccccc1)Nc1ncc([N+](=O)[O-])s1	11	60*	9	-9	39*	70*	37*	41*	.
O=C(N/N=C/c1ccc(-c2ccc(Cl)c(C(=O)O)c2)o1)c1cc2c(ccc3ccccc32)o1	-8	52*	13	-57	6	86*	61*	.	.
SMILES	HTRA1 inhibitor	rCAG RNA binder	TCR CD3 inh	SIAE primary	ABHD4 inh	rCAG binder conf	DNA CAG counter	mABHD4 conf	SIAE confirm
O=C(O)CN1C(=O)/C(=C\c2cccc(OCc3ccc(F)cc3)c2)SC1=S	-27	81*	1	-6	-6	80*	44*	.	.
O=C(CSc1ccc(Cl)cc1)NC1=NN(c2ccccc2)C(=O)C1	5	55*	0	25*	21	27	10*	.	-3
O=C(COc1ccc2ccccc2c1)NNC(=O)c1ccccc1	-6	5	1	-2	1	.	.	.	.
COc1cc(C2c3c([nH]c(=O)[nH]c3=O)Nc3ccc4ccccc4c32)ccc1O (centres undefined)	8	43*	4	30*	15	24	8.2*	.	37*
CCCCNc1c(-c2ccc(OC)c(SC3CCCCC3)c2)nc2cc(C)ccn12	5	-3	9	12	30*	.	.	37*	.
COC(=O)c1cc2ccsc2n1Cc1cc(=O)n2ccccc2n1	-5	2	7	2	-7	.	.	.	.
Cc1ccc(S(=O)(=O)N/N=C\c2cn(-c3ccccc3)nc2-c2ccccc2)cc1	-73	23	-5	-61	-36	.	.	.	.
COc1cccc(C2CC(c3cccc(NS(C)(=O)=O)c3)=NN2C(=O)c2ccccc2)c1OC (centres undefined)	-8	6	6	-8	34*	.	.	31*	.
COc1ccc(-n2nc(C#N)c(Cl)cc2=O)cc1	.	-1	-6	-3	0	.	.	.	.
Cc1ccc(NC(=O)CN2C(=O)NC3(CCCc4ccccc43)C2=O)c([N+](=O)[O-])c1 (centres undefined)	-3	-3	-10	-3	-5	.	.	.	.
COc1cccc(CNC(=O)c2ccc(S(=O)(=O)N3CCOCC3)cc2)c1	-3	0	0	6	-3	.	.	.	.
C[C@@H]1CN([C@H](C)CO)C(=O)c2cc(-c3ccccc3)cnc2O[C@@H]1CN(C)C(=O)C1CCOCC1	-3	1	5	2	1	.	.	.	.
COc1cccc(-c2nc(NCC3CCCO3)c3ccccc3n2)c1O (centres undefined)	17	11	-2	9	33*	.	.	34*	.
COC(=O)c1cccc(NC(=O)c2cccnc2)c1	0	6	-3	-11	-10	.	.	.	.
CC1(C(=O)NS(=O)(=O)c2ccccc2)CCN1C(=O)CC(c1ccccc1)c1ccccc1 (centres undefined)	.	31	-9	1	11	.	.	.	.
COc1ccc2[nH]c3c(C)c4ccncc4c(C)c3c2c1	22	37*	-5	21*	32*	25	27*	57*	20*
O=C(O)c1ccc(N/N=C/c2ccc(-c3ccc(Cl)cc3Cl)o2)cc1	3	92*	6	18*	57*	84*	51*	67*	20*
O=C(Cc1ccc(Cl)cc1)Nc1cccc(C(=O)Nc2ccccc2C(=O)O)c1	-60	74*	-6	-26	-38	64*	24*	.	.

Screens as filed in PubChem BioAssay.
